Measured values from ChEMBL document CHEMBL2346527, “Kinase scaffold repurposing for neglected disease drug discovery: discovery of an efficacious, lapatinib-derived lead compound for trypanosomiasis” (J Med Chem, 2013).
pEC50: −log10 of the molar value. Calls of active or inactive are those of the source. The calls are words filed in the database; no cut-off is given here.

Assays:
Trypanosoma brucei [1] = assay: Antitrypanosomal activity against bloodstream Trypanosoma brucei assessed as increase in 1K2N cells after 7 hrs by DAPI staining-based fluorescence microscopy; type: functional, organism-based
In short: (§1)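 After 7 h with or without drug, trypanosomes were stained with DAPI and imaged by single-cell fluorescence microscopy with DIC. Nuclei (N) and kinetoplasts (K) were counted per cell to give the distribution of organelle configurations.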

Trypanosoma brucei [2] = assay: Antitrypanosomal activity against bloodstream Trypanosoma brucei assessed as reduction in 1K1N cells after 7 hrs by DAPI staining-based fluorescence microscopy; type: functional, organism-based; in short: as §1
Trypanosoma brucei [3] = assay: Reduction of 2C to 4C equivalents of DNA in bloodstream Trypanosoma brucei after 7 hrs by DAPI staining-based fluorescence microscopy (reference value: 40 %); type: functional; set-up: scale not given: the % may be the effect or the level left
Trypanosoma brucei [4] = assay: Antitrypanosomal activity against bloodstream Trypanosoma brucei assessed as increase in 4C equivalents of DNA after 7 hrs by DAPI staining-based fluorescence microscopy (reference value: 25 %); type: functional
Trypanosoma brucei [5] = assay: Antitrypanosomal activity against bloodstream Trypanosoma brucei assessed as DNA profile alteration after 7 hrs by propidium iodide staining-based flow cytometry; type: functional, organism-based
In short: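 Trypanosomes were incubated 7 h with drug or without (control), then stained with propidium iodide. Flow cytometry analysed 10,000 events, and DNA content per cell (2C, 2C-4C, 4C populations) was quantified.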

Trypanosoma brucei [6] = assay: Inhibition of transferrin receptor-mediated endocytosis in bloodstream Trypanosoma brucei at 8 uM after 7 hrs by flow cytometry
[7] = system: Trypanosoma brucei brucei; assay: Antitrypanosomal activity against Trypanosoma brucei brucei CA427 infected in Swiss Webster mouse assessed as mouse mortality at 10 mg/kg, po bid by hemocytometer; type: functional, organism-based; set-up: dose 10 mg/kg
In short: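 Mice were infected with 10^4 T. brucei brucei CA427 cells. From 24 h post-infection, they were dosed orally at 10 mg/kg twice per day (20 mg/kg/day). Daily parasitemia and survival were followed against untreated control mice.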

[8] = system: Trypanosoma brucei brucei; assay: Antitrypanosomal activity against Trypanosoma brucei brucei CA427 infected in Swiss Webster mouse assessed as mouse survival at 10 mg/kg, ip bid by hemocytometer (reference value: 5 days); type: functional; details: route intraperitoneal
[9] = system: Trypanosoma brucei brucei; assay: Antitrypanosomal activity against Trypanosoma brucei brucei CA427 infected in Swiss Webster mouse assessed as reduction in replication rate at 10 mg/kg, ip bid measured on day 3 by hemocytometer; type: functional, organism-based; set-up: dose 10 mg/kg
In short: (§2)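 Mice were infected with 10^4 T. brucei brucei CA427 cells. From 24 h post-infection, they were dosed i.p. at 10 mg/kg twice per day (20 mg/kg/day). Blood parasitemia was measured each day against untreated control mice.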

[10] = system: Trypanosoma brucei brucei; assay: Antitrypanosomal activity against Trypanosoma brucei brucei CA427 infected in Swiss Webster mouse assessed as delayed detection of trypanosomes in blood at 10 mg/kg, ip bid after 24 hrs by hemocytometer; type: functional, organism-based; set-up: dose 10 mg/kg; in short: as §2
Mus musculus = assay: Toxicity in Swiss Webster mouse infected with Trypanosoma brucei brucei CA427at 40 mg/kg, po; type: organism-based; set-up: dose 40 mg/kg, route oral; details: in vivo
In short: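 Infection used 10^4 T. brucei brucei CA427 cells per mouse. Beginning 24 h later, mice received 40 mg/kg once per day in a multi-day regimen. Blood was checked for parasites over 3 days against untreated infected controls, and drug-related toxicity was noted.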

Brain = assay: Drug uptake in BALB/c mouse brain at 40 mg/kg, po after 24 hrs; type: ADME, organism-based; set-up: dose 40 mg/kg, route oral; details: in vivo
In short: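 Mice received a single oral dose of 40 mg/kg. Drug levels in plasma and brain tissue were measured over 24 hours.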

[11] = system: Trypanosoma brucei brucei; assay: Antitrypanosomal activity against bloodstream form Trypanosoma brucei brucei Lister 427 after 48 hrs by hemocytometer; type: functional, organism-based; details: Lister 427, 48 h
In short: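 Bloodstream Lister 427 cells were seeded at 2 × 10^3 cells/ml in HMI-9 medium and given drug from 200X DMSO stocks, with DMSO as control. Three independent experiments, each dose in duplicate (n = 6).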

`Fc1cccc(COc2ccc(Nc3ncnc4ccc(-c5cccc(N6CCOCC6)c5)cc34)cc2Cl)c1` was tested, and the Activity (Trypanosoma brucei [1]) was “Active”, the Activity (Trypanosoma brucei [2]) was “Active” and the Activity (Trypanosoma brucei [3]) was 25%. For the same compound, the Activity (Trypanosoma brucei [4]) was 40%, the Activity (Trypanosoma brucei [5]) was “Active” and the inhibition (Trypanosoma brucei [6]) was “inactive”. The Activity [7] was “inactive”, the Survival [8] was 9 days and the Activity [9] was “Active”. The Activity [10] was “Active”, the Activity (Mus musculus) was “Toxic” and the Drug uptake (Brain) was 5%. It also gave a pEC50 [11] of 7.38.
